Assay results reported in ChEMBL document CHEMBL4513216, “Probing the Open Global Health Chemical Diversity Library for Multistage-Active Starting Points for Next-Generation Antimalarials” (ACS Infect Dis, 2020).

Assay: Toxicity liver stage against HepG2, at 10uM
Format: cell-based
Design: test concentration 10 uM, cell line HepG2-A16-CD81EGFP
Conditions: human, HepG2-A16-CD81EGFP cells; read-out: INHIBITION
In short: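 Uninfected HepG2-A16-CD81EGFP cells, 3 × 10^3 per well, 1536-well, plated on prespotted compound at 10 μM final, parasite-free screening media added to match infected plates; puromycin 10 μM positive, DMSO 0.5% negative; run in parallel with 48 h PbLuc assay at 37 °C, 5% CO2; viability by CellTiter-Glo luminescence, normalized to controls.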

SMILES: COC(=O)c1ccc(C2SCC(=O)Nc3ccsc32)cc1 (stereo unspecified)
- cytotoxicity at 10 µM: -6.79%

SMILES: Cc1cccc(Oc2ccccc2CNC(=O)C2CCC(=O)NC2)c1 (stereo unspecified)
- cytotoxicity at 10 µM: 10.6%

SMILES: CCN(CC)C(=O)[C@@H]1C[C@@H](N)CN1c1nc(N(C)C)nc(C)c1C
- cytotoxicity at 10 µM: -24.4%

SMILES: FC(F)(F)c1cc(C2CCN(c3cnccn3)CC2)n2ccnc2n1
- cytotoxicity at 10 µM: -1.53%

SMILES: CCC(=O)N1CCN(CCn2cccn2)c2ncccc2C1
- cytotoxicity at 10 µM: -106%

SMILES: CC(C)(CO)CCCNC(=O)NC1(C)Cc2ccccc2C1
- cytotoxicity at 10 µM: -1%

SMILES: CC(C)c1nccn1CCCNC(=O)c1ccc(-c2cccnc2)nc1
- cytotoxicity at 10 µM: -11.8%

SMILES: Cn1ccc(CN2CCC(NC(=O)C3CCCCC3)CC2)cc1=O
- cytotoxicity at 10 µM: -13%

SMILES: CO[C@H]1CCN(C(=O)c2cc(C)on2)[C@H]1Cc1ccncc1
- cytotoxicity at 10 µM: 1.2%

SMILES: Clc1snnc1CN1CCN(c2nccs2)CC1
- cytotoxicity at 10 µM: -43.9%

SMILES: O=C([C@@H]1C[C@@H]2CCN(C3CCOCC3)C[C@H]2O1)N1CCCC1
- cytotoxicity at 10 µM: 4.5%

SMILES: O=C1CCCC2=Nc3nonc3NC(c3cccc(F)c3F)C12 (stereo unspecified)
- cytotoxicity at 10 µM: 0.285%

SMILES: Cc1nc(C)n(CC2CCCCN2CCCS(N)(=O)=O)n1 (stereo unspecified)
- cytotoxicity at 10 µM: -3.73%

SMILES: CCOCC(=O)N1CCC(c2nccn2Cc2cscn2)CC1
- cytotoxicity at 10 µM: -5.58%

SMILES: CN1N=C(C(=O)N2CCCCC2)S(=O)(=O)c2ccccc21
- cytotoxicity at 10 µM: -183%

SMILES: c1cnn(CC2CCCN2Cc2cn3ccsc3n2)c1 (stereo unspecified)
- cytotoxicity at 10 µM: -10.2%

SMILES: O=S1(=O)C[C@@H]2[C@H](C1)N(Cc1cc(Cl)cc(Cl)c1)CCN2CCO
- cytotoxicity at 10 µM: 0.303%

SMILES: CC(Cn1cccn1)NC(=O)N1CCN(Cc2cccs2)CC1 (stereo unspecified)
- cytotoxicity at 10 µM: 2.31%

SMILES: CCCOc1ccc2c(c1)OCC(C(=O)NC(C)Cn1cccn1)=C2 (stereo unspecified)
- cytotoxicity at 10 µM: 4.46%

SMILES: Cc1noc(C)c1C1CCCN1C(=O)CN1C(=O)OC(C)(C)C1=O (stereo unspecified)
- cytotoxicity at 10 µM: -2.57%

SMILES: CNC(=O)C1CN(C(=O)c2cccnc2)CCN(S(C)(=O)=O)C1 (stereo unspecified)
- cytotoxicity at 10 µM: 1.45%

SMILES: Cc1ccccc1CC(=O)N1C[C@@H](O)[C@H](N2CCC(F)(F)CC2)C1
- cytotoxicity at 10 µM: -14%

SMILES: CS(=O)(=O)CCC(=O)Nc1cc(F)ccc1OCC1CCCO1 (stereo unspecified)
- cytotoxicity at 10 µM: 3.41%

SMILES: CCCc1noc(CCC(=O)N2CCCC2Cn2cc(C)cn2)n1 (stereo unspecified)
- cytotoxicity at 10 µM: -1.11%

SMILES: CCN1Cc2c(C(=O)NC)ncn2-c2ccccc2S1(=O)=O
- cytotoxicity at 10 µM: -73%

SMILES: O=C(C[C@@H]1COC[C@H]2CN(CC3CC3)C[C@@H]12)NCc1cccnc1
- cytotoxicity at 10 µM: 9.21%

SMILES: c1ccc(-c2n[nH]c(CCNc3nnc(C4CCC4)o3)n2)cc1
- cytotoxicity at 10 µM: 0.677%

SMILES: O=C(N[C@@H]1CCN(Cc2cc3ccccc3s2)C[C@H]1O)c1cccnc1
- cytotoxicity at 10 µM: -7.57%

SMILES: N#Cc1cc2c(=O)n(CC(O)C(F)(F)F)ccc2[nH]c1=O (stereo unspecified)
- cytotoxicity at 10 µM: -1.99%

SMILES: Cc1cc(NC(=O)CNC(C)(C)c2ccccc2)on1
- cytotoxicity at 10 µM: -8.18%

SMILES: CC1(C)[C@H](Cc2cc(CN3CCCCC3)on2)C[C@@H]1NC(=O)C1CC1
- cytotoxicity at 10 µM: -8.17%

SMILES: COC(=O)[C@@H](NC(=O)c1coc(COc2cccc(F)c2F)n1)C(C)C
- cytotoxicity at 10 µM: 1.31%

SMILES: COCC1CN(c2ccc3c(Cl)ccnc3c2F)CCO1 (stereo unspecified)
- cytotoxicity at 10 µM: 25%

SMILES: Cc1cc(C(=O)NCc2ccnc(N3CCN(C)CC3)c2)sc1C
- cytotoxicity at 10 µM: -11.7%

SMILES: Cc1cc(C2CCCN(CCS(=O)(=O)c3ccccc3)C2)n[nH]1 (stereo unspecified)
- cytotoxicity at 10 µM: -16.7%

SMILES: Cc1nccn1-c1ncccc1CNC(=O)c1ccc(O)nc1
- cytotoxicity at 10 µM: -7.55%

SMILES: O=S(=O)(C1CC1)N1CCOC2(CCCN(Cc3ccccn3)C2)C1 (stereo unspecified)
- cytotoxicity at 10 µM: -0.78%

SMILES: CNC(=O)[C@H]1C[C@@H]2CN(C(=O)c3cccnc3)C[C@@H]2N1S(C)(=O)=O
- cytotoxicity at 10 µM: -4.12%

SMILES: O=C(C1CCC1)N1C[C@@H](c2ccsc2)[C@@H]2CN(C3CCCC3)CC[C@@H]21
- cytotoxicity at 10 µM: -1.51%

SMILES: Cc1c(NC(=O)N(C)CCn2cnnc2)cccc1OC1CCCC1
- cytotoxicity at 10 µM: -0.509%

SMILES: c1cc(CN2CCC3(CCOCC3COCC3CC3)CC2)co1 (stereo unspecified)
- cytotoxicity at 10 µM: -2.69%

SMILES: CC(O)CN1CCC(CN(C)Cc2cc(C#N)ccc2F)CC1 (stereo unspecified)
- cytotoxicity at 10 µM: 2.05%

SMILES: CN(Cc1cc(-c2ccncc2)no1)C(=O)[C@@H]1CSCN1C
- cytotoxicity at 10 µM: -2.62%

SMILES: COc1ccc(CC(=O)NC2(C)CCS(=O)(=O)C2)cc1F (stereo unspecified)
- cytotoxicity at 10 µM: 2.05%

SMILES: CNC(=O)COC(=O)c1ccn(-c2ccc(Cl)c(Cl)c2)n1
- cytotoxicity at 10 µM: 20.9%

SMILES: CCn1c(CN(C)C)nnc1C1CCN(Cc2ccccn2)CC1
- cytotoxicity at 10 µM: 12.5%

SMILES: CC(=O)N1CCCN(C(=O)Cc2ccc3c(c2)OCO3)CC1
- cytotoxicity at 10 µM: -15.1%

SMILES: Cc1nc(C)n(CC2CN(CCn3cccn3)CCO2)n1 (stereo unspecified)
- cytotoxicity at 10 µM: -0.665%

SMILES: Cc1ccc(CNC(=O)C2=NOC3(CCCNC3)C2)cc1 (stereo unspecified)
- cytotoxicity at 10 µM: 1.33%

SMILES: CCOCC(=O)N(Cc1ccco1)c1ccc(OC)c(F)c1
- cytotoxicity at 10 µM: -2.75%

SMILES: CCc1ccc(OCCN(C)C(=O)c2ccncc2Cl)cc1
- cytotoxicity at 10 µM: -2.91%

SMILES: CCN(CC)C(=O)Cn1c(-c2ccc(Cl)cc2)nc(C)c(CCO)c1=O
- cytotoxicity at 10 µM: 2.62%

SMILES: CCc1nc(Cn2nc(COC)oc2=O)cs1
- cytotoxicity at 10 µM: -43.4%

SMILES: CCOc1ccc(C(=O)CCC(=O)N(C)Cc2nc(C)c[nH]2)cc1C
- cytotoxicity at 10 µM: -5.45%

SMILES: O=C(Nc1cc(-c2ccncc2)no1)C1CCC1
- cytotoxicity at 10 µM: -12.6%

SMILES: CNc1ccc(CC2CCCN(C(=O)c3cncnc3C)C2)nn1 (stereo unspecified)
- cytotoxicity at 10 µM: 5.99%

SMILES: CN(C)C(=O)CO[C@H]1COCCN(C2CCOCC2)C1
- cytotoxicity at 10 µM: 3.64%

SMILES: O=C(NCCS(=O)(=O)N1CCN(c2ncccn2)CC1)c1ccccc1
- cytotoxicity at 10 µM: -3.28%

SMILES: Cc1cccc2c1ccn2CC(=O)O
- cytotoxicity at 10 µM: 9.49%

SMILES: Cc1csc(CN2CCC[C@]3(C[C@H](OCC4CC4)CO3)C2)n1
- cytotoxicity at 10 µM: -141%

SMILES: CN(C)Cc1cc(=O)n2c(n1)CN(Cc1ccco1)CCC2
- cytotoxicity at 10 µM: 7.07%

SMILES: O=C1[C@H]2CN(C3CCOC3)C[C@H]2CN1c1ccccc1 (stereo partly specified)
- cytotoxicity at 10 µM: 7.16%

SMILES: O=C(c1cc(-n2cccn2)ccc1Cl)N1CCCC(N2CCCC2)C1 (stereo unspecified)
- cytotoxicity at 10 µM: 1.86%

SMILES: CCCC(=O)N(CCCN1CCOCC1)c1nc2c(Cl)cccc2s1
- cytotoxicity at 10 µM: -12.8%

SMILES: CCc1nnc(CN2CCN(C(C)=O)CC2)o1
- cytotoxicity at 10 µM: 4.39%

SMILES: CCOCCCNC(=O)CN(c1cccc(F)c1)S(C)(=O)=O
- cytotoxicity at 10 µM: 7.77%

SMILES: COc1nccnc1N1CCN(Cc2cccc(F)c2)C(=O)C1
- cytotoxicity at 10 µM: 3.77%

SMILES: Cc1nc(C)c(C(=O)NCCNc2cc(N3CCCC3)ncn2)s1
- cytotoxicity at 10 µM: -73.4%

SMILES: COCC1c2c(cnn2C)CCN1Cc1ccc(F)cc1 (stereo unspecified)
- cytotoxicity at 10 µM: -10.6%

SMILES: CCOc1ncccc1C(=O)N1CCCC(n2nc(C)nc2C)C1 (stereo unspecified)
- cytotoxicity at 10 µM: -8.47%

SMILES: CN(C)S(=O)(=O)CCCOc1cccc(-n2ccnc2)c1
- cytotoxicity at 10 µM: 14%

SMILES: CC(C)COC(=O)N1CCN(C(=O)c2ccc3nccn3c2)CC1
- cytotoxicity at 10 µM: 12.6%

SMILES: COc1ccccc1CC(=O)N(C)Cc1cc(C)on1
- cytotoxicity at 10 µM: 4.76%

SMILES: CN(C)CCOCC1CN(Cc2ccccn2)Cc2nnn(C)c21 (stereo unspecified)
- cytotoxicity at 10 µM: 5.5%

SMILES: COc1ccc(Cl)cc1C(=O)N1CCCC(c2cc(C)[nH]n2)C1 (stereo unspecified)
- cytotoxicity at 10 µM: -10.1%

SMILES: CO[C@H]1CN(C)S(=O)(=O)[C@@]12CCN(Cc1ccccc1)C2
- cytotoxicity at 10 µM: 1.79%

SMILES: CN(C)S(=O)(=O)c1ccc2c(c1)N(Cc1nccn1C)CCC2
- cytotoxicity at 10 µM: 2.26%

SMILES: O=C1N(Cc2cccc(F)c2F)CCCC1(O)CNC1CCCC1 (stereo unspecified)
- cytotoxicity at 10 µM: 13.8%

SMILES: CCOC(=O)[C@]12CCCN(Cc3cccs3)C[C@H]1CN(C(C)C)C2
- cytotoxicity at 10 µM: 12.2%

SMILES: O=C(c1ccc(-c2cccc3c2CCNC3)o1)N1CCCC1
- cytotoxicity at 10 µM: 3.34%

SMILES: CCOc1ccc(C(=O)NCCCNc2ncccn2)cc1
- cytotoxicity at 10 µM: 11.5%
